Measurements published in ChEMBL document CHEMBL3580633, “Benzoxaborole antimalarial agents. Part 4. Discovery of potent 6-(2-(alkoxycarbonyl)pyrazinyl-5-oxy)-1,3-dihydro-1-hydroxy-2,1-benzoxaboroles” (J Med Chem, 2015).
pIC50: −log10 of the molar value.

Legend:
Plasmodium berghei [1] = test: Antiplasmodial activity against Plasmodium berghei infected in Swiss Webster mouse assessed as mouse survival at 33 mg/kg, po dosed once daily for 4 consecutive days beginning 1 hr after initial infection and measured on day 5 post infection by Giemsa staining method; assay type: functional
Outline: (§1)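 Female Swiss Webster mice (about 20 g) were infected ip with 6 × 10^6 P. berghei-infected erythrocytes from a donor mouse. They were dosed by oral gavage once daily for 4 days, starting 1 h post-infection, in PEG 300/propylene glycol/water (55/25/20 by weight). Parasitemia was read daily on Giemsa smears from day 4, and mice were euthanized above 50% parasitemia. Percent survival was tracked to 21 days.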

Plasmodium berghei [2] = test: Antiplasmodial activity against Plasmodium berghei infected in Swiss Webster mouse assessed as mouse survival at 1 mg/kg, po dosed once daily for 4 consecutive days beginning 1 hr after initial infection and measured on day 4 post infection by Giemsa staining method; assay type: functional
Outline: (§2)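 Female Swiss Webster mice (about 20 g) infected ip with 6 × 10^6 P. berghei-infected erythrocytes. Oral gavage once daily for 4 days, starting 1 h after infection. Vehicle PEG300/propylene glycol/water (55/25/20 by weight). Giemsa-smear parasitemia counted daily from day 4. Mice euthanised above 50% parasitemia. Survival followed to day 21, 5 mice per dose, chloroquine 30 mg/kg as reference.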

Plasmodium berghei [3] = test: Antiplasmodial activity against Plasmodium berghei infected in Swiss Webster mouse assessed as mouse survival at 3 mg/kg, po dosed once daily for 4 consecutive days beginning 1 hr after initial infection and measured on day 4 post infection by Giemsa staining method; assay type: functional; outline: as §2
Plasmodium berghei [4] = test: Antiplasmodial activity against Plasmodium berghei infected in Swiss Webster mouse assessed as mouse survival at 3 mg/kg, po dosed once daily for 4 consecutive days beginning 1 hr after initial infection and measured on day 6 post infection by Giemsa staining method; assay type: functional; outline: as §2
Plasmodium berghei [5] = test: Antiplasmodial activity against Plasmodium berghei infected in Swiss Webster mouse assessed as mouse survival at 3 mg/kg, po dosed once daily for 4 consecutive days beginning 1 hr after initial infection and measured on day 7 post infection by Giemsa staining method; assay type: functional; outline: as §2
Plasmodium berghei [6] = test: Antiplasmodial activity against Plasmodium berghei infected in Swiss Webster mouse assessed as mouse survival at 3 mg/kg, po dosed once daily for 4 consecutive days beginning 1 hr after initial infection and measured on day 8 post infection by Giemsa staining method; assay type: functional; outline: as §2
Plasmodium berghei [7] = test: Antiplasmodial activity against Plasmodium berghei infected in Swiss Webster mouse assessed as mouse survival at 1 mg/kg, po dosed once daily for 4 consecutive days beginning 1 hr after initial infection and measured on day 8 post infection by Giemsa staining method; assay type: functional; outline: as §2
Plasmodium berghei [8] = test: Antiplasmodial activity against Plasmodium berghei infected in Swiss Webster mouse assessed as mouse survival at 11 mg/kg, po dosed once daily for 4 consecutive days beginning 1 hr after initial infection and measured on day 7 post infection by Giemsa staining method; assay type: functional; outline: as §2
Plasmodium berghei [9] = test: Antiplasmodial activity against Plasmodium berghei infected in Swiss Webster mouse assessed as […] dosed orally once daily for 4 consecutive days beginning 1 hr after initial infection and measured on day 4 after onset of treatment by Giemsa staining method; assay type: functional; details: po
Outline: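 In the P. berghei model, female Swiss Webster mice were infected ip with 6 × 10^6 infected erythrocytes. They were gavaged once daily for 4 days from 1 h post-infection, in PEG 300/propylene glycol/water (55/25/20 by weight), with 5 mice per dose. Parasitemia was counted on Giemsa smears. ED90 is the dose reducing parasitemia 90% versus vehicle controls 4 days after therapy began, fitted by nonlinear regression.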

Plasmodium berghei [10] = test: Antiplasmodial activity against Plasmodium berghei infected in Swiss Webster mouse assessed as mouse survival at 100 mg/kg, po dosed once daily for 4 consecutive days beginning 1 hr after initial infection and measured on day 8 post infection by Giemsa staining method; assay type: functional; outline: as §2
Plasmodium berghei [11] = test: Antiplasmodial activity against Plasmodium berghei infected in Swiss Webster mouse assessed as mouse survival at 11 mg/kg, po dosed once daily for 4 consecutive days beginning 1 hr after initial infection and measured on day 6 post infection by Giemsa staining method; assay type: functional; outline: as §2
Plasmodium berghei [12] = test: Antiplasmodial activity against Plasmodium berghei infected in Swiss Webster mouse assessed as mouse survival at 3 mg/kg, po dosed once daily for 4 consecutive days beginning 1 hr after initial infection and measured on day 5 post infection by Giemsa staining method; assay type: functional; outline: as §2
Plasmodium berghei [13] = test: Antiplasmodial activity against Plasmodium berghei infected in Swiss Webster mouse assessed as mouse survival at 11 mg/kg, po dosed once daily for 4 consecutive days beginning 1 hr after initial infection and measured on day 4 post infection by Giemsa staining method; assay type: functional; outline: as §2
Plasmodium berghei [14] = test: Antiplasmodial activity against Plasmodium berghei infected in Swiss Webster mouse assessed as mouse survival at 1 mg/kg, po dosed once daily for 4 consecutive days beginning 1 hr after initial infection and measured on day 9 post infection by Giemsa staining method; assay type: functional; outline: as §2
Plasmodium falciparum [15] = test: Antimalarial activity against chloroquine-resistant Plasmodium falciparum W2 cultured in human erythrocytes assessed as inhibition of parasite growth incubated for 48 hrs by YOYO-1 staining based flow cytometry; assay type: functional, organism-based; details: W2, 48 h
Plasmodium berghei [16] = test: Antiplasmodial activity against Plasmodium berghei infected in Swiss Webster mouse assessed as mouse survival at 1 mg/kg, po dosed once daily for 4 consecutive days beginning 1 hr after initial infection and measured on day 5 post infection by Giemsa staining method; assay type: functional; outline: as §2
Jurkat = test: Cytotoxicity against human Jurkat cells incubated for 72 hrs by MTT assay; assay type: cell-based
Plasmodium berghei [17] = test: Antiplasmodial activity against Plasmodium berghei infected in Swiss Webster mouse assessed as mouse survival at 11 mg/kg, po dosed once daily for 4 consecutive days beginning 1 hr after initial infection and measured on day 5 post infection by Giemsa staining method; assay type: functional; outline: as §2
Plasmodium berghei [18] = test: Antiplasmodial activity against Plasmodium berghei infected in Swiss Webster mouse assessed as mouse survival at 33 mg/kg, po dosed once daily for 4 consecutive days beginning 1 hr after initial infection and measured on day 8 post infection by Giemsa staining method; assay type: functional; outline: as §1
Plasmodium berghei [19] = test: Antiplasmodial activity against Plasmodium berghei infected in Swiss Webster mouse assessed as mouse survival at 100 mg/kg, po dosed once daily for 4 consecutive days beginning 1 hr after initial infection and measured on day 4 post infection by Giemsa staining method; assay type: functional; outline: as §2
Plasmodium berghei [20] = test: Antiplasmodial activity against Plasmodium berghei infected in Swiss Webster mouse assessed as mouse survival at 100 mg/kg, po dosed once daily for 4 consecutive days beginning 1 hr after initial infection and measured on day 6 post infection by Giemsa staining method; assay type: functional; outline: as §2
Plasmodium berghei [21] = test: Antiplasmodial activity against Plasmodium berghei infected in Swiss Webster mouse assessed as mouse survival at 33 mg/kg, po dosed once daily for 4 consecutive days beginning 1 hr after initial infection and measured on day 7 post infection by Giemsa staining method; assay type: functional; outline: as §1
Plasmodium berghei [22] = test: Antiplasmodial activity against Plasmodium berghei infected in Swiss Webster mouse assessed as mouse survival at 100 mg/kg, po dosed once daily for 4 consecutive days beginning 1 hr after initial infection and measured on day 5 post infection by Giemsa staining method; assay type: functional; outline: as §2
Plasmodium falciparum [23] = test: Antimalarial activity against chloroquine-sensitive Plasmodium falciparum 3D7 cultured in human erythrocytes incubated for 48 hrs by [3H]-hypoxanthine incorporation assay; assay type: functional, organism-based
Outline: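 3D7 parasites in human erythrocytes, RPMI-1640 with 0.5% Albumax II, […], 37 °C, 5% O2/5% CO2. Asynchronous cultures (0.5% parasitemia, 2% hematocrit) given 3-fold serial dilutions for 24 h. [3H]hypoxanthine then added for a further 24 h, and incorporation counted by scintillation. Normalised to drug-free infected cells. IC50 from at least three independent experiments.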

In the case of `O=C(O)c1cnc(Oc2ccc3c(c2)B(O)OC3)cn1`, the survival at 33 mg/kg (Plasmodium berghei [1]) was 100%, the survival at 1 mg/kg (Plasmodium berghei [2]) was 100% and the survival at 3 mg/kg (Plasmodium berghei [3]) was 100%. The survival at 3 mg/kg (Plasmodium berghei [4]) was 100%, the survival at 3 mg/kg (Plasmodium berghei [5]) was 60% and the survival at 3 mg/kg (Plasmodium berghei [6]) was 20%. For the same molecule, the survival at 1 mg/kg (Plasmodium berghei [7]) was 40%, the survival at 11 mg/kg (Plasmodium berghei [8]) was 100% and the ED90 (Plasmodium berghei [9]) was 30.3 mg/kg. For the same molecule, the survival at 100 mg/kg (Plasmodium berghei [10]) was 100%, the survival at 11 mg/kg (Plasmodium berghei [11]) was 100% and the survival at 3 mg/kg (Plasmodium berghei [12]) was 100%. It also gave a survival at 11 mg/kg (Plasmodium berghei [13]) of 100%, a survival at 1 mg/kg (Plasmodium berghei [14]) of 0% and a pIC50 (Plasmodium falciparum [15]) of 6.82. It also gave a survival at 1 mg/kg (Plasmodium berghei [16]) of 100%, a pIC50 (Jurkat) of less than 4.00 and a survival at 11 mg/kg (Plasmodium berghei [17]) of 100%. For the same molecule, the survival at 33 mg/kg (Plasmodium berghei [18]) was 80%, the survival at 100 mg/kg (Plasmodium berghei [19]) was 100% and the survival at 100 mg/kg (Plasmodium berghei [20]) was 100%. For the same molecule, the survival at 33 mg/kg (Plasmodium berghei [21]) was 100% and the survival at 100 mg/kg (Plasmodium berghei [22]) was 100%.

With `O=C(O)c1ccc(Oc2ccc3c(c2)B(O)OC3)cn1` the survival at 33 mg/kg (Plasmodium berghei [1]) was 100%, the survival at 1 mg/kg (Plasmodium berghei [2]) was 100% and the survival at 3 mg/kg (Plasmodium berghei [3]) was 100%. The survival at 3 mg/kg (Plasmodium berghei [4]) was 100%, the survival at 3 mg/kg (Plasmodium berghei [5]) was 60% and the survival at 3 mg/kg (Plasmodium berghei [6]) was 20%. For the same molecule, the survival at 1 mg/kg (Plasmodium berghei [7]) was 0%, the survival at 11 mg/kg (Plasmodium berghei [8]) was 100% and the ED90 (Plasmodium berghei [9]) was 21.1 mg/kg. For the same molecule, the survival at 100 mg/kg (Plasmodium berghei [10]) was 80%, the survival at 11 mg/kg (Plasmodium berghei [11]) was 100% and the survival at 3 mg/kg (Plasmodium berghei [12]) was 100%. It also gave a survival at 11 mg/kg (Plasmodium berghei [13]) of 100%, a pIC50 (Plasmodium falciparum [15]) of 6.77 and a survival at 1 mg/kg (Plasmodium berghei [16]) of 100%. The survival at 11 mg/kg (Plasmodium berghei [17]) was 100%, the survival at 33 mg/kg (Plasmodium berghei [18]) was 60% and the pIC50 (Plasmodium falciparum [23]) was 6.27. It also gave a survival at 100 mg/kg (Plasmodium berghei [19]) of 100%, a survival at 100 mg/kg (Plasmodium berghei [20]) of 100% and a survival at 33 mg/kg (Plasmodium berghei [21]) of 100%. For the same molecule, the survival at 100 mg/kg (Plasmodium berghei [22]) was 100%.

With `COC(=O)c1cnc(Oc2ccc3c(c2)B(O)OC3)cn1` the survival at 33 mg/kg (Plasmodium berghei [1]) was 100%, the survival at 1 mg/kg (Plasmodium berghei [2]) was 100% and the survival at 3 mg/kg (Plasmodium berghei [3]) was 100%. For the same molecule, the survival at 3 mg/kg (Plasmodium berghei [4]) was 100%, the survival at 3 mg/kg (Plasmodium berghei [5]) was 100% and the survival at 3 mg/kg (Plasmodium berghei [6]) was 80%. The survival at 1 mg/kg (Plasmodium berghei [7]) was 40%, the survival at 11 mg/kg (Plasmodium berghei [8]) was 100% and the ED90 (Plasmodium berghei [9]) was 7 mg/kg. It also gave a survival at 100 mg/kg (Plasmodium berghei [10]) of 100%, a survival at 11 mg/kg (Plasmodium berghei [11]) of 100% and a survival at 3 mg/kg (Plasmodium berghei [12]) of 100%. It also gave a survival at 11 mg/kg (Plasmodium berghei [13]) of 100%, a survival at 1 mg/kg (Plasmodium berghei [14]) of 0% and a pIC50 (Plasmodium falciparum [15]) of 8.85. For the same molecule, the survival at 1 mg/kg (Plasmodium berghei [16]) was 100%, the pIC50 (Jurkat) was 5.12 and the survival at 11 mg/kg (Plasmodium berghei [17]) was 100%. It also gave a survival at 33 mg/kg (Plasmodium berghei [18]) of 100%, a pIC50 (Plasmodium falciparum [23]) of 8.72 and a survival at 100 mg/kg (Plasmodium berghei [19]) of 100%. It also gave a survival at 100 mg/kg (Plasmodium berghei [20]) of 100%, a survival at 33 mg/kg (Plasmodium berghei [21]) of 100% and a survival at 100 mg/kg (Plasmodium berghei [22]) of 100%.

With `NC(=O)c1cnc(Oc2ccc3c(c2)B(O)OC3)cn1` the survival at 33 mg/kg (Plasmodium berghei [1]) was 100%, the survival at 1 mg/kg (Plasmodium berghei [2]) was 100% and the survival at 3 mg/kg (Plasmodium berghei [3]) was 100%. It also gave a survival at 3 mg/kg (Plasmodium berghei [4]) of 100%, a survival at 3 mg/kg (Plasmodium berghei [5]) of 80% and a survival at 3 mg/kg (Plasmodium berghei [6]) of 60%. It also gave a survival at 1 mg/kg (Plasmodium berghei [7]) of 40%, a survival at 11 mg/kg (Plasmodium berghei [8]) of 100% and an ED90 (Plasmodium berghei [9]) of 38.7 mg/kg. The survival at 100 mg/kg (Plasmodium berghei [10]) was 100%, the survival at 11 mg/kg (Plasmodium berghei [11]) was 100% and the survival at 3 mg/kg (Plasmodium berghei [12]) was 100%. It also gave a survival at 11 mg/kg (Plasmodium berghei [13]) of 100%, a survival at 1 mg/kg (Plasmodium berghei [14]) of 0% and a pIC50 (Plasmodium falciparum [15]) of 6.68. It also gave a survival at 1 mg/kg (Plasmodium berghei [16]) of 100%, a pIC50 (Jurkat) of 4.32 and a survival at 11 mg/kg (Plasmodium berghei [17]) of 100%. It also gave a survival at 33 mg/kg (Plasmodium berghei [18]) of 100%, a pIC50 (Plasmodium falciparum [23]) of 6.46 and a survival at 100 mg/kg (Plasmodium berghei [19]) of 100%. The survival at 100 mg/kg (Plasmodium berghei [20]) was 100%, the survival at 33 mg/kg (Plasmodium berghei [21]) was 100% and the survival at 100 mg/kg (Plasmodium berghei [22]) was 100%.
